Bioassay records as filed in PubChem.
hERG protect = compounds protecting human hERG from proarrhythmic drug block; activation (rescue from dofetilide block), less the hit threshold, % at 10 µM; CHO-hERG, FluxOR thallium flux, dofetilide IC70 present; 310,000 compounds, 0.51% hits; Q12809;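 active = activation above the mean of controls blocked by dofetilide plus 5 SD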;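 note: thallium influx through hERG after potassium depolarization seen as dye fluorescence rise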
KCNK9 block = inhibitors of human KCNK9 two-pore domain potassium channel; Q9NPC2; HEK293 KCNK9, FluxOR thallium flux fluorescence; active compounds read low; B-score at 10 µM; 310,000 compounds, 1.2% hits; AID 488922;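 active = ratio B-score over 3 SD below the library mean, with starting fluorescence within 5 SD of its mean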;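 note: negative B-score means less thallium flux so channel inhibition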
KCNQ1 act = potentiators or activators of human KCNQ1 potassium channel; 310,000 compounds, 0.35% hits; B-score at 10 µM; P51787; CHO-K1 KCNQ1, thallium flux FluxOR fluorescence; active compounds read high;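 active = fluorescence ratio B-score, a plate-corrected score, at least three library SD, with initial intensity B-score within 5 SD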
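Material: CHO-K1 cells stably expressing KCNQ1. Medium: assay buffer for compound exposure, DMSO matched across wells. Reagent: K+/Tl+ depolarizing stimulus. Compound dosing: single-concentration screen. Times: 37 °C overnight plating, 90-min dark dye load, 20-min compound pretreatment. Technique: FluxOR Tl+ flux fluorescence.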
KCNK3 inh = human KCNK3 channel inhibition, primary screen; CHO-KCNK3 thallium flux, FluxOR fluorescence; active compounds read low; AID 602410; B-score at 10 µM; O14649; 340,000 compounds, 0.84% hits;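 active = B-score under library mean minus 4 SD, starting fluorescence ratio at most library mean plus 5 SD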;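 note: more negative B-score means stronger inhibition of thallium flux through KCNK3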
Target sequence (O14649 whole entry, looked up): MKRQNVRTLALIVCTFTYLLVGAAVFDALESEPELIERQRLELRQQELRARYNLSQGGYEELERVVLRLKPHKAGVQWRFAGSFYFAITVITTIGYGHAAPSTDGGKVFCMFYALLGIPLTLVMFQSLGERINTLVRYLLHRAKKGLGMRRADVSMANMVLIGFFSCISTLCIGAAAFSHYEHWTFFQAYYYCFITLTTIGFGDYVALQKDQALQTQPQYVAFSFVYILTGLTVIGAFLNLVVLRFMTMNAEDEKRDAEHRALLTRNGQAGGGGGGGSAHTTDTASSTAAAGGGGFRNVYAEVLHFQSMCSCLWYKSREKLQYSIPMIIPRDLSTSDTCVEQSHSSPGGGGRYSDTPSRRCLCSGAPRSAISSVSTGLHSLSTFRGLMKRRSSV
KCNQ1 inh = blocks the human KCNQ1 potassium channel; B-score at 10 µM; P51787; CHO-K1 KCNQ1, FluxOR thallium flux fluorescence; active compounds read high; 310,000 compounds, 1.3% hits;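 active = compounds whose thallium flux B-score, printed positive for inhibition, exceeds three library SD while starting fluorescence stays within three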;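 note: channel opened by potassium depolarization with thallium stimulus after 20 min compound exposure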
Kir21 block = inhibitors of mouse Kir2.1 inward-rectifier potassium channel; 310,000 compounds, 0.85% hits; P35561; HEK293-Kir2.1, FluxOR thallium flux fluorescence; active compounds read low; B-score at 10 µM;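 active = fluorescence ratio B-score at or below minus 3 SD of library scores, with starting-brightness B-score within 2 SD, cut at about -4.2 in these data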;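 note: channel flux triggered by added potassium and thallium sulfate stimulus; B-score of peak minus minimum fluorescence over baseline after thallium stimulus; more negative B-score means stronger Kir2.1 block with less thallium influx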
KCNK9 inh conf = confirmation of human KCNK9 potassium channel inhibitors; shares compounds with KCNK9 block; HEK293 KCNK9 cells, FluxOR thallium flux fluorescence; inhibition, % at 10 µM; 4,900 compounds, 43% hits; AID 492992;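 active = thallium signal inhibited by more than 5 SD of the compound-free buffer control wells, on both duplicate plates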
Kir2-1 spec = selectivity of KCNK9 modulators against mouse Kir2.1; AID 492993; inhibition, % at 10 µM; shares compounds with KCNK9 block; 4,900 compounds, 4% hits; Kir2.1 cells, FluxOR thallium flux fluorescence;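 active = thallium signal drop more than 5 SD beyond the mean of the no-compound control wells, seen in both duplicate plates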;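 note: signal is fluorescence rise after thallium addition divided by baseline fluorescence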
HEK293 Tl ctr = second counter-screen for KCNK9 modulators: effect in non-induced cells | shares compounds with KCNK9 block | AID 492997 | inhibition, % at 10 µM | 4,900 compounds, 40% hits | non-induced KCNK9-HEK293, FluxOR thallium flux;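 active = thallium signal drop beyond 5 SD of the untreated control mean, on both duplicate plates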
KCNK3 inh conf = human KCNK3 channel inhibition, confirmation assay | shares compounds with KCNK3 inh | CHO-KCNK3 thallium flux, FluxOR fluorescence; 0% buffer, 100% carvedilol maximal block | ratio percent of control, % at 10 µM | 2,400 compounds, 99% hits;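 active = ratio percent of control, averaged over triplicates, above buffer control mean plus 5 SD, cut at about 64% in these data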;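 note: ratio is the fluorescence rise from min to max over baseline after thallium stimulus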
KCNK3 noninduced = activity in cells without induced KCNK3 expression. 2,400 compounds, 40% hits. thallium flux ratio (lower = more inhibition) at 10 µM. shares compounds with KCNK3 inh. non-induced KCNK3 parental cells, FluxOR thallium flux; active compounds read low;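 active = thallium flux ratio, averaged over three wells, more than 5 SD below the buffer control mean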;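 note: host cells are CHO cells without KCNK3 induction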
Hits are given with their value; - = inactive; . = no result given. This is a sample that favours compounds with a hit; in the whole collection about 3.8% have one here.

SMILES | hERG protect | KCNK9 block | KCNQ1 act | KCNK3 inh | KCNQ1 inh | Kir21 block | KCNK9 inh conf | Kir2-1 spec | HEK293 Tl ctr | KCNK3 inh conf | KCNK3 noninduced
CN(CC(=O)Nc1cccc(C(F)(F)F)c1)Cc1ccccc1 | - | -14.9 | - | -12.5 | - | - | 63.5% | - | 41.0% | 106.3 | -
CCOC(=O)c1nn(-c2cccc(OC)c2)c(-c2ccccc2)c1C(=O)c1ccccc1 | - | -10 | - | -9.3 | - | - | 50% | - | - | 113 | 0.14
O=C(Nc1ccc(S(=O)(=O)Nc2cnc3ccccc3n2)cc1)c1ccc(Cl)cc1Cl | - | - | - | - | - | - | . | . | . | . | .
Cn1c(CC(=O)Nc2ccccc2F)nnc1SCC(=O)N1CCOCC1 | - | - | - | - | - | - | . | . | . | . | .
CCC1CCCCN1S(=O)(=O)c1ccc(NC(=O)c2cccs2)cc1 (centres undefined) | - | -8.3 | - | -11 | - | - | 52% | - | 28% | 107 | -
COc1ccccc1NC(=S)NC(=O)CCCOc1ccc(Cl)cc1Cl | - | -23.2 | - | -10.1 | - | - | 58.0% | - | 30.5% | 116.7 | -
C#CC1(NC(=O)NCCCC)CCCCC1 | - | - | - | - | - | - | . | . | . | . | .
CC(=O)c1c(C)[nH]c(C(=O)CN(C)CC(=O)Nc2ccccc2Cl)c1C | . | . | . | - | . | . | . | . | . | . | .
CCn1c(SCC(=O)N2CCCc3ccccc32)nnc1-c1ccco1 | - | - | - | - | - | - | . | . | . | . | .
CC(C)CNC(=O)c1oc2ccccc2c1COc1ccccc1 | - | - | - | - | - | - | - | - | - | . | .
COc1ccccc1NC(=O)c1ccc(COc2ccccc2Br)o1 | - | -13.3 | - | -9.97 | - | - | 56.0% | - | 42.5% | 129.7 | 0.154
Fc1ccc(-c2csc3ncnc(N4CCN(c5ccccc5)CC4)c23)cc1 | - | -13 | - | -10 | - | - | - | - | 30% | 117 | -
O=C(c1ccccc1)c1cccc(NC(=O)c2ccc(Br)o2)c1 | - | -9.15 | - | -9.73 | - | - | - | - | - | 105.7 | -
O=C(C/C=N/OCc1ccc(Cl)cc1Cl)c1ccc(Cl)cc1 | - | -14.9 | - | -8.99 | - | - | 43.0% | - | 43.0% | 93.0 | 0.15
COc1cc2nc(N3CCN(C(=O)OCc4ccccc4)[C@H](C(=O)NC(C)(C)C)C3)nc(N)c2cc1OC | . | . | . | - | . | . | . | . | . | . | .
O=C(O)C(CCC(C(=O)O)c1ccccc1)c1ccccc1 (centres undefined) | . | . | . | - | . | . | . | . | . | . | .
CCc1noc(C)c1C(=O)N1CCSC1=Nc1cccc(Cl)c1C | - | -8.93 | - | -11 | 6 | - | 63.5% | - | 42.0% | 113.3 | -
O=c1c(-c2ccccc2)nnc2sc(COc3ccc(Br)cc3)nn12 | - | - | - | - | - | - | . | . | . | . | .
COn1c(SCc2cccc(Cl)c2)nc2ccccc2c1=O | - | -9.7 | - | -11 | - | - | 50% | - | - | 84 | -
CCN(C(=O)CSc1nc2n[nH]c(C)c2c(=N)n1-c1ccc(Cl)c(C)c1)c1cccc(C)c1 | - | -21 | - | -12 | - | - | 68% | - | 40% | 97 | 0.13
O=C(CSc1nnc(Cc2ccccc2)o1)Nc1ccc(N2CCOCC2)cc1 | . | . | . | - | . | . | . | . | . | . | .
CCC(Cc1ccccc1)NS(=O)(=O)c1c(C)nc2sccn2c1=O (centres undefined) | - | - | - | - | - | - | . | . | . | . | .
O=C(NCCC1=CCCCC1)c1ccc(Cl)c(S(=O)(=O)N2CCCCC2)c1 | - | - | - | - | - | - | - | - | - | . | .
